Reference: ChEMBL document CHEMBL1828547, “Synthesis and antimalarial activity of 2-guanidino-4-oxoimidazoline derivatives” (J Med Chem, 2011)
In brackets after ≈: the same amount, converted by molar mass. Activity calls are given as the source filed them. The rule behind the calls is not given here.

Columns and labels:
[1] = Metabolic stability in mouse assessed as half life at 320 mg/kg, po by LC-MS/MS analysis; assay type: ADME, organism-based; set-up: dose 320 mg/kg, route oral; conditions: in vivo
Plasmodium falciparum [2] = experiment: Antimalarial activity against blood stage Plasmodium falciparum D6 assessed as [3H]-hypoxanthine uptake after 24 hrs by scintillation counting; assay type: functional, organism-based
Plasmodium berghei [3] = experiment: Antimalarial activity against Plasmodium berghei […] mouse model assessed as delay in patency time at 160 mg/kg, po administered one day before infection, on day of infection and one day post infection; assay type: functional
In short: (§1)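 Sporozoite-challenged exoerythrocytic mouse model using P. berghei. Compound ground and suspended in hydroxyethylcellulose with Tween 80 for oral dosing, given once daily for 3 consecutive days: day before, 4 h before, and day after sporozoite inoculation. Dose in (mg/kg)/day. Mice are scored for protection (causal prophylaxis) and for delay in patency.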

Plasmodium falciparum [4] = experiment: Antimalarial activity against blood stage Plasmodium falciparum TM91C235 assessed as [3H]-hypoxanthine uptake after 24 hrs by scintillation counting; assay type: functional, organism-based
[5] = Metabolic stability in human assessed as half life at 320 mg/kg, po by LC-MS/MS analysis; assay type: ADME, organism-based; set-up: dose 320 mg/kg, route oral
Plasmodium falciparum [6] = experiment: Antimalarial activity against blood stage Plasmodium falciparum W2 assessed as [3H]-hypoxanthine uptake after 24 hrs by scintillation counting; assay type: functional, organism-based
Plasmodium cynomolgi [7] = experiment: Antimalarial activity against Plasmodium cynomolgi infected in rhesus monkey assessed as delay in patency time at 50 mg/kg, po administered one day before infection, on day of infection followed by 1 day post infection; assay type: functional
In short: (§2)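 Rhesus monkeys challenged with P. cynomolgi sporozoites. Oral dosing on days −1, 0 and 1 in HECT or MC vehicle, with dose in (mg/kg)/day. Read-out is the first day of patency and the delay in patency relative to vehicle-treated controls.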

[8] = Metabolic stability in human assessed as half life at 160 mg/kg, po by LC-MS/MS analysis; assay type: ADME, organism-based; set-up: dose 160 mg/kg, route oral
Plasmodium berghei [9] = experiment: Antimalarial activity against Plasmodium berghei […] mouse model assessed as causal prophylactic activity at 160 mg/kg, po administered one day before infection, on day of infection and one day post infection; assay type: functional, organism-based; set-up: dose 160 mg/kg; in short: as §1
[10] = Metabolic stability in mouse assessed as half life at 160 mg/kg, po by LC-MS/MS analysis; assay type: ADME, organism-based; set-up: dose 160 mg/kg, route oral
Plasmodium cynomolgi [11] = experiment: Antimalarial activity against Plasmodium cynomolgi infected in rhesus monkey assessed as time delayed in relapse of patency at 10 mg/kg/day, po administered for 7 days; assay type: functional
In short: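 Rhesus monkeys that developed P. cynomolgi parasitemia in the prophylaxis test were used once parasitemia reached 5000 parasites/mm³. Oral chloroquine 10 (mg/kg)/day was given for 7 days, with test agent given alongside. Relapse was monitored. Monkeys with no relapse after 100 days were counted as radically cured. Relapsing controls were retreated with chloroquine and followed for a second relapse.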

Plasmodium berghei [12] = experiment: Antimalarial activity against Plasmodium berghei […] mouse model assessed as causal prophylactic activity at 320 mg/kg, po administered one day before infection, on day of infection and one day post infection; assay type: functional, organism-based; set-up: dose 320 mg/kg
In short: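 Sporozoite-inoculated P. berghei exoerythrocytic (EE) mouse model. Compound ground and suspended in hydroxyethylcellulose plus Tween 80 for oral dosing, given once daily for 3 consecutive days: day before, 4 h before, and day after sporozoite inoculation (days −1, 0, 1). Dose in (mg/kg)/day. Read-out is mice protected per group (causal prophylaxis) or delay in patency.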

Rhesus monkey [13] = experiment: Drug uptake in rhesus monkey after 24 hrs relative to control; assay type: ADME, organism-based, Macaca mulatta; conditions: in vivo
Rhesus monkey [14] = experiment: Drug uptake in im dosed rhesus monkey measured after 24 hrs; assay type: ADME, organism-based, Macaca mulatta; conditions: in vivo
Rhesus monkey [15] = experiment: Drug uptake in im dosed rhesus monkey assessed as 1-(3,4-dichlorophenyl)-2-(1-isopropyl-4,5-dioxo-4,5-dihydro-1H-imidazol-2-yl)guanidine measured after 24 hrs; assay type: ADME, organism-based, Macaca mulatta; conditions: in vivo
Rhesus monkey [16] = experiment: Drug uptake in po dosed rhesus monkey measured after 24 hrs; assay type: ADME, organism-based, Macaca mulatta; conditions: in vivo
[17] = Half life in po dosed rhesus monkey; assay type: ADME, organism-based, Macaca mulatta; conditions: in vivo
[18] = Half life in im dosed rhesus monkey; assay type: ADME, organism-based, Macaca mulatta; conditions: in vivo
Rhesus monkey [19] = experiment: Drug uptake in po dosed rhesus monkey assessed as 1-(3,4-dichlorophenyl)-2-(1-isopropyl-4,5-dioxo-4,5-dihydro-1H-imidazol-2-yl)guanidine measured after 24 hrs; assay type: ADME, organism-based, Macaca mulatta; conditions: in vivo
Plasmodium berghei [20] = experiment: Antimalarial activity against Plasmodium berghei […] mouse model assessed as delay in patency time at 320 mg/kg, po administered one day before infection, on day of infection and one day post infection; assay type: functional; in short: as §1
Plasmodium berghei [21] = experiment: Antimalarial activity against Plasmodium berghei […] mouse model assessed as delay in patency time at 40 mg/kg, po administered one day before infection, on day of infection and one day post infection; assay type: functional; in short: as §1
Plasmodium cynomolgi [22] = experiment: Antimalarial activity against Plasmodium cynomolgi infected in rhesus monkey assessed as delay in patency time at 1.78 mg/kg, po administered one day before infection, on day of infection followed by 1 day post infection; assay type: functional; in short: as §2

Row | half-life [1] | IC50 (Plasmodium falciparum [2]) | IC50 (Plasmodium falciparum [4]) | half-life [5] | IC50 (Plasmodium falciparum [6]) | half-life [8] | half-life [10] | SMILES | Time (Plasmodium berghei [3]) | Activity (Plasmodium berghei [9]) | other results
1 | 49.8 min | > 5 µg/mL | > 5 µg/mL | > 60 min | > 5 µg/mL |  |  | CC(C)/N=C(\NC1=NC(=O)CN1C)Nc1ccc(Cl)c(Cl)c1 | 2 days |  | 
2 |  | 1.6 µg/mL (≈ 3.74 µM) | > 5 µg/mL |  | 0.74 µg/mL (≈ 1.73 µM) | 12.8 min | 15.8 min | CC(C)N1CC(=O)N=C1N/C(=N\C(=O)OC(C)(C)C)Nc1ccc(Cl)c(Cl)c1 |  | Active | Time (Plasmodium cynomolgi [7]): 2 days
3 |  |  |  |  |  |  |  | CCN(CC)CCCC(C)Nc1ccnc2cc(Cl)ccc12 (centres undefined) [CHLOROQUINE] |  |  | Time (Plasmodium cynomolgi [11]): 11 days
4 | > 60 min | 0.15 µg/mL (≈ 0.375 µM) |  | > 60 min | 0.25 µg/mL (≈ 0.625 µM) |  |  | CCOC(=O)/N=C(/NC1=NC(=O)CN1c1ccc(Cl)c(Cl)c1)NC(C)C |  |  | Activity (Plasmodium berghei [12]): inactive
5 |  |  |  |  |  |  |  | CC(C)N1C(=O)C(=O)NC1=NC(=NC(=O)OC(C)(C)C)Nc1ccc(Cl)c(Cl)c1 |  |  | Ratio (Rhesus monkey [13]): 10; Drug uptake (Rhesus monkey [14]): 96%; Drug uptake (Rhesus monkey [15]): 4%; Drug uptake (Rhesus monkey [16]): 86%; half-life [17]: 534 min; half-life [18]: 2.94 days; Drug uptake (Rhesus monkey [19]): 4%
6 | 13.5 min | 4.65 µg/mL (≈ 11.3 µM) |  | 40.5 min | 4.87 µg/mL (≈ 11.8 µM) |  |  | CC(C)N/C(=N\C(=O)C(C)(C)C)NC1=NC(=O)CN1c1ccc(Cl)c(Cl)c1 | 2 days |  | Time (Plasmodium berghei [20]): 2 days
7 |  | 1.26 µg/mL (≈ 3.15 µM) | 2.54 µg/mL (≈ 6.35 µM) |  | 1.72 µg/mL (≈ 4.3 µM) | < 10 min | < 10 min | CN1CC(=O)N=C1N/C(=N\C(=O)OC(C)(C)C)Nc1ccc(Cl)c(Cl)c1 | 1 days |  | Time (Plasmodium berghei [21]): 2 days
8 |  | 2.45 µg/mL (≈ 5.03 µM) |  | > 60 min | 2.58 µg/mL (≈ 5.3 µM) |  | > 60 min | CC(C)(C)N/C(=N/C1=NC(=O)CN1c1ccc(Cl)c(Cl)c1)Nc1ccc(Cl)c(Cl)c1 |  | inactive | 
9 |  | > 12 µg/mL | > 12 µg/mL |  | > 12 µg/mL | > 60 min | > 60 min | CC(C)n1cc(OC(=O)C(C)(C)C)nc1N/C(=N\C(=O)C(C)(C)C)Nc1ccc(Cl)c(Cl)c1 |  | inactive | 
10 |  | 1.55 µg/mL (≈ 3.35 µM) | 2.6 µg/mL (≈ 5.62 µM) |  | 2.51 µg/mL (≈ 5.43 µM) | 20.9 min | 22.3 min | CC(C)N1CC(=O)N=C1N/C(=N\C12CC3CC(CC(C3)C1)C2)Nc1ccc(Cl)c(Cl)c1 |  | inactive | 
11 | 5 min | 0.06 µg/mL (≈ 0.141 µM) | 0.16 µg/mL (≈ 0.375 µM) | 14 min | 0.09 µg/mL (≈ 0.211 µM) |  |  | CCC(CC)C(=O)/N=C(\NC1=NC(=O)CN1C(C)C)Nc1ccc(Cl)c(Cl)c1 | 2 days | inactive | Time (Plasmodium berghei [20]): 3 days
12 |  | 3.42 µg/mL (≈ 11.4 µM) | 3.31 µg/mL (≈ 11 µM) |  | 2.57 µg/mL (≈ 8.56 µM) | > 60 min | > 60 min | CN1CC(=O)N=C1NC(=N)Nc1ccc(Cl)c(Cl)c1 |  | inactive | 
13 | 17 min | 1.65 µg/mL (≈ 4.46 µM) | > 5 µg/mL | 53 min | 0.37 µg/mL (≈ 0.999 µM) |  |  | CC(C)/N=C(\NC1=NC(=O)CN1C(C)C)Nc1ccc(Cl)c(Cl)c1 | 1 days |  | Activity (Plasmodium berghei [12]): Active; Time (Plasmodium cynomolgi [7]): 4 days
14 |  |  |  |  |  |  |  | COc1cc(NC(C)CCCN)c2ncccc2c1 (centres undefined) [PRIMAQUINE] |  |  | Time (Plasmodium cynomolgi [22]): 5 days
15 | 13.5 min | 1.1 µg/mL (≈ 3.35 µM) | 2.19 µg/mL (≈ 6.67 µM) | 53.7 min | 0.7 µg/mL (≈ 2.13 µM) |  |  | CC(C)NC(=N)NC1=NC(=O)CN1c1cccc(Cl)c1Cl |  |  | 
